# Only some compounds are listed: those with a hit (about 2.9% of all), similar ones and a draw of the others.
# ATG4B inhibitor = blocks human ATG4B protease cleavage of LC3 substrate | ATG4B cleavage of LC3-PLA2, NBD-HPC fluorescence, 1 h | actives 0.51% (n = 340,000) | inhibition, % at 8.33 µM; in the data active means inhibition above about 40%
# Target sequence (Q9Y4P1 whole entry, looked up): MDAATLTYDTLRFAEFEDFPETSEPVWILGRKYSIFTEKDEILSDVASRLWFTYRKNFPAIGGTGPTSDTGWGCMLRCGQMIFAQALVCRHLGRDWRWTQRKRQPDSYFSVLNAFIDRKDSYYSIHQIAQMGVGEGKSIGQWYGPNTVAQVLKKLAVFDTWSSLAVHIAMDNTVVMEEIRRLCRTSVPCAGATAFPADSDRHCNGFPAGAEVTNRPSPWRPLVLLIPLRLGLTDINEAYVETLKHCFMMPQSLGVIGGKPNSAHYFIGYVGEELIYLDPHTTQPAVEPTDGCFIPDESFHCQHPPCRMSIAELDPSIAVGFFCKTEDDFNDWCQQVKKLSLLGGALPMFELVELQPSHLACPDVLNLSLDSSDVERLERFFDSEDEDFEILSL
# HTRA1 inhibitor = inhibitors of human serine peptidase HTRA1; Q92743; recombinant HTRA1, FP-rhodamine activity-based probe, fluorescence polarization; inhibition, % at 5.96 µM; actives 0.5% (n = 340,000); in the data active means inhibition above about 36%;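 further: 0% = enzyme with DMSO and 100% = wells lacking enzyme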
# SIAE inh = human SIAE inhibition, primary screen | Q9HAT2 | SIAE FP-Rh probe binding, fluorescence polarization | inhibition, % at 9.66 µM | actives 0.69% (n = 370,000) | AID 1053197;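 active means inhibition above a cutoff: mean of compounds within the control limits plus 3 SD of those, cut at about 17% in these data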;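 further: 0% = plate median of compound wells and 100% = probe without SIAE protein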
# PRMT1 inh = blocks human protein arginine methyltransferase 1 | AID 652257 | actives 1.3% (n = 370,000) | recombinant PRMT1, activity-based probe fluorescence polarization | inhibition, % at 2.79 µM;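 active means inhibition above about 21% made by adding two undisclosed values, limit read from the data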
# TCR CD3 inh = blocks the human TCR-CD3 interaction | actives 0.37% (n = 360,000) | AID 651800 | inhibition, % at 9.4 µM | TAMRA-labeled TCR probe fluorescence, biochemical;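 further: recombinant mutant TCR 2C K166C tagged with TAMRA read by polarization; 0% = receptor in buffer alone and 100% = receptor with positive control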
# mABHD4 FP = ABHD4 (mouse) inhibition, primary FP screen; AID 720543; inhibition, % at 8.92 µM; Q8VD66; actives 0.54% (n = 370,000); purified mABHD4, FP-Rh probe fluorescence polarization;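 active means inhibition exceeding the mean over every tested compound plus 3 SD, cut at about 30% in these data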;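 further: 0% = plate median of compound wells and 100% = S159A mutant with DMSO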
#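 Assay system: mABHD4 protein; medium: HEPES pH 7.0, NaCl, Pluronic buffer; dosing: 8.92 µM, single dose; schedule: 45 min + 60 min at 25 °C; signal: FP readout, ex 525 nm / em 598 nm; read-out: normalized percent inhibition of probe labeling; repeats: single replicate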
# BSA TAMRA ctr = interferes with TAMRA-BSA probe, flagging TCR-CD3 hits. shares compounds with TCR CD3 inh. inhibition, % at 9.4 µM. TAMRA-labeled BSA probe fluorescence counterscreen. actives 10% (n = 1,200); in the data active means inhibition above about 23%;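 further: 0% = buffer low control and 100% = reference high control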
# TCR-CD3 inh conf = confirmation of human TCR-CD3 interaction inhibitors; shares compounds with TCR CD3 inh; TAMRA-labeled TCR probe fluorescence binding assay; inhibition, % at 9.4 µM; actives 48% (n = 1,200); AID 652036
# An asterisk follows results filed as active; / = not tested or not shown. Unless noted, no stated cut-off is given here; in the data, active means inhibition above about 19%; inactive means the rest.
SMILES,ATG4B inhibitor,HTRA1 inhibitor,SIAE inh,PRMT1 inh,TCR CD3 inh,mABHD4 FP,BSA TAMRA ctr,TCR-CD3 inh conf
C#CCN(C)S(=O)(=O)c1ccc(N2CCCC2)cc1Br,/,/,0,2,/,4,/,/
Cc1cccc(Cc2cnc(N3C(=N)SC(C)C3=O)s2)c1 (centres undefined),4,5,8,-3,1,-4,/,/
CC(=O)Nc1ccc(S(=O)(=O)N2CCN(S(=O)(=O)c3ccc(NC(C)=O)cc3)CC2)cc1,16,2,0,-3,-6,3,/,/
CC(C)Cc1nnc(NC(=O)CCC(=O)NC2CCCCC2)s1,-2,4,3,2,20*,5,-2,-1
CCOC(=O)N1CCN(C(=O)C[C@H]2C[C@@]3(C(=O)OC)C(=C[C@H](COCc4ccccc4)O[C@@H]3C)N(Cc3ccc(Cl)cc3Cl)C2=O)CC1,/,/,0,3,/,-5,/,/
C=CCOc1ccc(C(=O)/C=C2/C(=O)Nc3ccccc32)cc1,2,-10,-1,-5,2,8,/,/
CN1C(=O)C(C(=O)Nc2ccccc2F)c2ccccc21 (centres undefined),-10,-1,1,-3,19*,6,-2,1
O=S(=O)(c1ccc2nc(-c3ccccc3)[nH]c2c1)N1CCN(c2cccc(Cl)c2)CC1,8,-2,-8,1,68*,-4,27*,45*
Cc1cc(C)cc(N(CC(=O)NC2CCC(C)CC2)S(=O)(=O)c2ccc([N+](=O)[O-])cc2)c1 (centres undefined),/,/,-1,-3,/,-3,/,/
O=C(NNC(=O)c1c(O)c2ccccc2[nH]c1=O)c1ccccc1Br,3,5,-3,-1,27*,3,-11,14
CCC/C(C)=N/NC(=O)c1ccccc1O,3,8,1,-1,5,5,/,/
O=C(Nc1ccccc1-c1ccccc1)c1ccccc1,5,4,-2,-3,3,0,/,/
Nn1c(SCC(=O)N2c3ccccc3Sc3ccc(Cl)cc32)nnc1-c1cc(-c2ccc(F)cc2)n[nH]1,/,/,-87,9,/,-49,/,/
NC(=O)[C@H]1CC2(CC(c3cccc(NC(=O)COc4ccc(Cl)cc4)c3)=NO2)CN1C(=O)C(c1ccccc1)c1ccccc1 (some centres undefined),-1,-90,-82,-3,32*,-75,4,23*
O=C(NC(=S)NNC(=O)c1cnccn1)c1ccc(F)cc1,3,15,9,-2,1,8,/,/
O=C(O)c1cccc(-n2cccc2/C=N/O)c1,-12,4,2,0,0,4,/,/
COc1ccc(C(=O)C=CNNC(=O)c2ccc(Cl)cc2)cc1,5,31,5,2,22*,-2,-3,24*
Cc1cc2c(nc1C)CCCN2Cc1ccccn1,/,/,12,19,39*,18,39*,34*
CCOC(=O)Cc1nc(N2CCN(Cc3cccc4c3OCO4)CC2)c2c(C)c(C(=O)OCC)sc2n1,/,/,3,-4,/,-4,/,/
c1ccc(-c2ccnc3nc(N4CCN(c5ccccc5)CC4)nn23)cc1,4,-19,-4,-1,8,1,/,/
CCOc1cccc(=O)c2c(C)n(CC(=O)c3ccccc3)c(C)c12,4,21,8,5,3,11,/,/
Cc1oc(-c2cccc(Cl)c2)nc1CS(=O)(=O)CC(=O)NCCN1CCCC1,-4,-7,-4,8,21*,5,5,8
O=C(CN1CCN(c2ccccc2)CC1)N1CCc2[nH]c3ccccc3c2C1,-14,8,4,2,22*,5,3,1
C=CCn1c(-c2ccco2)n[nH]c1=S,0,6,-5,0,54*,-1,1,0
C=CCN1C(=O)[C@@H](CC(=O)NCCc2ccccc2OC)[C@]2(C(=O)OC)CCCCC=C12,/,/,3,1,/,3,/,/
SMILES,ATG4B inhibitor,HTRA1 inhibitor,SIAE inh,PRMT1 inh,TCR CD3 inh,mABHD4 FP,BSA TAMRA ctr,TCR-CD3 inh conf
O=C(NNC(=O)c1ccccc1O)c1ccc(Cl)c(S(=O)(=O)N2CCCCC2)c1,1,35,8,1,27*,13,-10,20*
Cc1ccc(OCC(=O)c2c(N)n(C)c(=O)n(C)c2=O)c([N+](=O)[O-])n1,-1,6,9,6,36*,13,1,26*
COc1ccc(OC)c(S(=O)(=O)N2CCC(C(=O)N3CCN(C4CCCCC4)CC3)CC2)c1,/,/,3,0,/,6,/,/
COc1ccc(Cc2nnc(NC(=O)c3ccc(OC)c(OC)c3)s2)cc1,8,-4,2,3,-2,2,/,/
O=C(COC(=O)c1cc(-c2cccs2)nn1-c1ccccc1)Nc1ccc(Cl)c([N+](=O)[O-])c1,-1,-39,-62,0,45*,-19,-12,-5
O=C(O)C(Cc1ccccc1)N1C(=O)CCC1=O (centres undefined),12,-3,-10,-1,2,1,/,/
CCCCNS(=O)(=O)/C=C/c1cc2c(cc1CNC(=O)OC(C)(C)C)OCO2,/,/,2,0,/,-4,/,/
C/C=C(/C)C(=O)Nc1cccc(C2=NOC3(C2)C[C@@H](C(N)=O)N(C(=O)c2ccc(OC)cc2)C3)c1 (some centres undefined),-11,-5,15,1,38*,1,3,4
CCCCC(=O)NC(c1cccc([N+](=O)[O-])c1)c1ccc2cccnc2c1O (centres undefined),3,27,6,-4,-2,-8,/,/
NC(=O)[C@@H]1CC2(CC(c3cccc(NC(=O)COc4ccc(Cl)cc4)c3)=NO2)CN1C(=O)COc1ccc(Cl)cc1 (some centres undefined),-15,-78,-60,0,27*,-38,13,24*
CCCCCCNC(=O)C1CSCCS(=O)(=O)N1Cc1ccc(F)cc1 (centres undefined),/,/,2,-3,/,2,/,/
COc1ccccc1/C=N/NC(=O)c1ccc(N(C)S(=O)(=O)c2ccccc2)cc1,-1,-33,-12,2,23*,-4,10,10
O=C(O)c1ccc(CSc2ccccn2)cc1,-1,6,-1,-2,7,-4,/,/
CC(C)CC1NC(=O)c2ccc(Cl)cc2-n2c1nc1cc(F)ccc1c2=O (centres undefined),/,/,0,0,170*,-10,5,-2
